What was measured:
[1] = molecular target: T1, Protein deacetylase HDAC6 (Homo sapiens, UniProt Q9UBN7); experiment: Inhibition of recombinant N-terminal GST-tagged human HDAC6 (1 to 1215 residues) expressed in Baculovirus infected insect cells using RHKK-Ac as substrate by fluorimetric assay
T1 sequence (Q9UBN7 whole entry): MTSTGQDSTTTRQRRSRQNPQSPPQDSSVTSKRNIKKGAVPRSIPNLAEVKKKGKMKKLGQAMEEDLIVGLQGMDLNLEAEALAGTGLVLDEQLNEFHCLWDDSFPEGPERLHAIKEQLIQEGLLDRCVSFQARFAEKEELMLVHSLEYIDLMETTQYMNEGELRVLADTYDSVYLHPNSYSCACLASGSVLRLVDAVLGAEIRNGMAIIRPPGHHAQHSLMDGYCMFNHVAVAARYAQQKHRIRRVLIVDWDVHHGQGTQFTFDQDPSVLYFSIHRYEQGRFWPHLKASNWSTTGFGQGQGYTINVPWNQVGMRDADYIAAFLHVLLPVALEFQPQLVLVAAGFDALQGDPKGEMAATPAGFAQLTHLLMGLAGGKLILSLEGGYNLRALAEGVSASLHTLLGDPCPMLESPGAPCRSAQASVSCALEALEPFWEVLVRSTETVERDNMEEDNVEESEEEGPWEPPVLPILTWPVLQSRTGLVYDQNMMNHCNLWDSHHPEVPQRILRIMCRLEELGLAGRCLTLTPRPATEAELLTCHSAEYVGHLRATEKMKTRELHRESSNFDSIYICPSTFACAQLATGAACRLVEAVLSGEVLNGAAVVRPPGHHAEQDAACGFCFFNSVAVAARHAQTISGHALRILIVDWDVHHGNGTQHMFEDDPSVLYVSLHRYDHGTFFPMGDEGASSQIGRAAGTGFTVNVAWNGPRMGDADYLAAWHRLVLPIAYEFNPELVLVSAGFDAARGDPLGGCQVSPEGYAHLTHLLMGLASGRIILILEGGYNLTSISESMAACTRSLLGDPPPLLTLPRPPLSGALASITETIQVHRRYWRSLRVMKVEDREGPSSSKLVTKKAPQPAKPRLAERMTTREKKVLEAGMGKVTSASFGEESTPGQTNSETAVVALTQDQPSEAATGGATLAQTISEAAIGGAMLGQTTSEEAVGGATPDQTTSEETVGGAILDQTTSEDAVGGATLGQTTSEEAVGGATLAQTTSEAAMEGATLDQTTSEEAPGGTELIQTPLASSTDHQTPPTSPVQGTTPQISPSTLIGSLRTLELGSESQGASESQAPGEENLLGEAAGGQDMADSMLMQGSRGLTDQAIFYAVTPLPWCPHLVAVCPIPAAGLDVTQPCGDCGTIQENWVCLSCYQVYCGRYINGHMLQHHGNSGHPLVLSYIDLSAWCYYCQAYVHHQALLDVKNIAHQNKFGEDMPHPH

Histone deacetylase 9 = Histone deacetylase 9 (Homo sapiens, UniProt Q9UKV0); experiment: Inhibition of human HDAC9 using Boc-Lys(trifluoroacetyl)-AMC as substrate by fluorimetric assay
Homo sapiens [2] = organism: Homo sapiens; experiment: Selectivity ratio of IC50 for recombinant full length C-terminal FLAG/His-tagged human HDAC1 (1 to 482 residues) to IC50 for recombinant N-terminal GST-tagged human HDAC6 (1 to 1215 residues)
Homo sapiens [3] = organism: Homo sapiens; experiment: Selectivity ratio of IC50 for human HDAC9 to IC50 for recombinant N-terminal GST-tagged human HDAC6 (1 to 1215 residues)
[4] = Drug uptake in human A549 cells cytoplasm at 1 uM after 2 hrs by naphthalimide dye-based inverted light fluorescence confocal microscopic analysis; type: ADME, subcellular; details: a549, 2 h
How it was run: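 A549 cells incubated 2 hours with compound at 1 µM; intracellular distribution imaged by confocal microscopy with 405 nm laser excitation, emission collected at 460–560 nm.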

Histone deacetylase 1 = Histone deacetylase 1 (Homo sapiens, UniProt Q13547); experiment: Inhibition of recombinant full length C-terminal FLAG/His-tagged human HDAC1 (1 to 482 residues) expressed in sf21 cells using RHK-K(Ac)-AMC as substrate by fluorimetric assay
Homo sapiens [5] = organism: Homo sapiens; experiment: Selectivity ratio of IC50 for recombinant N-terminal GST-tagged /C-terminal His-tagged human HDAC4 (627 to 1084 residues) to IC50 for recombinant N-terminal GST-tagged human HDAC6 (1 to 1215 residues)
Histone deacetylase 2 = Histone deacetylase 2 (Homo sapiens, UniProt Q92769); experiment: Inhibition of recombinant full length C-terminal GST-tagged human HDAC2 (1 to 488 residues) expressed in insect cells using RHK-K(Ac)-AMC as substrate by fluorimetric assay
Homo sapiens [6] = organism: Homo sapiens; experiment: Selectivity ratio of IC50 for recombinant N-terminal GST-tagged human HDAC7 (518 to 991 residues) to IC50 for recombinant N-terminal GST-tagged human HDAC6 (1 to 1215 residues)
Kasumi 1 = experiment: Antiproliferative activity against human Kasumi-1 cells after 72 hrs by resazurin dye-based assay; type: functional, cell-based; details: Kasumi 1, 72 h
How it was run: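 KASUMI-1 cells incubated with compounds for 72 hr; viability read with resazurin reagent. IC50 taken as the mean of three experiments, each run in duplicate.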

Homo sapiens [7] = organism: Homo sapiens; experiment: Selectivity ratio of IC50 for recombinant full length C-terminal GST-tagged human HDAC2 (1 to 488 residues) to IC50 for recombinant N-terminal GST-tagged human HDAC6 (1 to 1215 residues)

Histone deacetylase 2, sequence (Q92769 whole entry, the tested form may be a part): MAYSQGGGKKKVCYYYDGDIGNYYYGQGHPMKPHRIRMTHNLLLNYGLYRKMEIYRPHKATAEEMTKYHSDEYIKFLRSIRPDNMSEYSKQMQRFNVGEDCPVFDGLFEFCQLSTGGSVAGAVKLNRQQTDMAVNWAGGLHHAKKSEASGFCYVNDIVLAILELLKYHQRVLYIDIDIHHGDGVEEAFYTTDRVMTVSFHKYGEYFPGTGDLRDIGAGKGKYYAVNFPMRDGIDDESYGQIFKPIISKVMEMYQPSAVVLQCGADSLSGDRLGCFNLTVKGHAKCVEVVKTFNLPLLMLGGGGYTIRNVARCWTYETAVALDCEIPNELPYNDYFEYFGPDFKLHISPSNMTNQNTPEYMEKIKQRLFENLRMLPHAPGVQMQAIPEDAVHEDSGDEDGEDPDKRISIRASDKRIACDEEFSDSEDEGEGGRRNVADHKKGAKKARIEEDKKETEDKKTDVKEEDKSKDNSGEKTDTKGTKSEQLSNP
Histone deacetylase 1, sequence (Q13547 whole entry, the tested form may be a part): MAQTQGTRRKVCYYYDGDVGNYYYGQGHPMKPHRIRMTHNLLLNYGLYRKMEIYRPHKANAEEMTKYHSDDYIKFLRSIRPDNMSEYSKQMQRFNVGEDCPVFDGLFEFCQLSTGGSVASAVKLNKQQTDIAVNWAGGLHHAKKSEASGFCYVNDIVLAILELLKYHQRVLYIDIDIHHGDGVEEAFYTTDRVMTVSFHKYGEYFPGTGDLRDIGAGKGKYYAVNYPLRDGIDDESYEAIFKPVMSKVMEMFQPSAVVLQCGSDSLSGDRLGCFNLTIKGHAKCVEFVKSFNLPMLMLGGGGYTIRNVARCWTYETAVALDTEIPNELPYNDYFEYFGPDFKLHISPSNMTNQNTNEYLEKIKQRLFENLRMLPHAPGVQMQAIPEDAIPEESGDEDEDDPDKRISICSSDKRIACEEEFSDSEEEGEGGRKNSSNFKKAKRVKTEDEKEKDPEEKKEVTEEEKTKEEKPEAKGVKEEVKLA
Histone deacetylase 9, sequence (Q9UKV0 whole entry, the tested form may be a part): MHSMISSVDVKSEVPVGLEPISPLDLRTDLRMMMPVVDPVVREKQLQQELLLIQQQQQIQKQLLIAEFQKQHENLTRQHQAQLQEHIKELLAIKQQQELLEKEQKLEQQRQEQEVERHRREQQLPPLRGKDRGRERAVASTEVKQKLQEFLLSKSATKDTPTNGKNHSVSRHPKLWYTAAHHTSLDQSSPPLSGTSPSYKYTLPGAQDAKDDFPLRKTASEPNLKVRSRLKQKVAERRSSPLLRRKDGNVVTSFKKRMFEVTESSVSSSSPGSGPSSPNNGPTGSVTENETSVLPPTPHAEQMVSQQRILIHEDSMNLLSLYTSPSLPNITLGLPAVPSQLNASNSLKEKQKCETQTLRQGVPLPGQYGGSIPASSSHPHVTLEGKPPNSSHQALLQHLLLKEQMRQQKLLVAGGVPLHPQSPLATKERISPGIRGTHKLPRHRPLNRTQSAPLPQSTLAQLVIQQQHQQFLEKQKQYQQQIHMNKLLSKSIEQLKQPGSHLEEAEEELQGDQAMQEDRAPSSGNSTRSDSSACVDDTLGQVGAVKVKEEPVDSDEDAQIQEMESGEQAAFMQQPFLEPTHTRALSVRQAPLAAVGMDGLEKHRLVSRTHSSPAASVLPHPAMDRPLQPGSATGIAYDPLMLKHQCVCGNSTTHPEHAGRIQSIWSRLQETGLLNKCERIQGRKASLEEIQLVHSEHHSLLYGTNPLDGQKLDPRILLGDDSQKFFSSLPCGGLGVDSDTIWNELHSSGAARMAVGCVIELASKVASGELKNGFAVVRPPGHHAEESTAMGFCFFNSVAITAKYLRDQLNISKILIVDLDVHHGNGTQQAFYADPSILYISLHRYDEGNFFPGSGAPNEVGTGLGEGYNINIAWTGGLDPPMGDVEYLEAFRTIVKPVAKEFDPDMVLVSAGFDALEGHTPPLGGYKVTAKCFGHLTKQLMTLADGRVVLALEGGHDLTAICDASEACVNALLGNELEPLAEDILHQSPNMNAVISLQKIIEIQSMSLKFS

SMILES: O=C(CCCCCN1C(=O)c2cccc3c(NCc4ccccc4)ccc(c23)C1=O)NO
- IC50 [1]: 3.5 nM
- IC50 (Histone deacetylase 9): 9300 nM
- Ratio IC50 (Homo sapiens [2]): 560 to 566
- Ratio IC50 (Homo sapiens [3]): > 2000
- Drug uptake [4]: Active
- IC50 (Histone deacetylase 1): 1980 nM
- Ratio IC50 (Homo sapiens [5]): 1500
- IC50 (Histone deacetylase 2): 850 nM
- Ratio IC50 (Homo sapiens [6]): 910
- IC50 (Kasumi 1): 360 nM
- Ratio IC50 (Homo sapiens [7]): 240

SMILES: CCCNc1ccc2c3c(cccc13)C(=O)N(CCCCCC(=O)NO)C2=O
- IC50 [1]: 4.8 nM
- IC50 (Histone deacetylase 9): > 10000 nM
- Ratio IC50 (Homo sapiens [2]): 120 to 123
- Ratio IC50 (Homo sapiens [3]): > 2000
- Drug uptake [4]: Active
- IC50 (Histone deacetylase 1): 590 nM
- Ratio IC50 (Homo sapiens [5]): > 2000
- IC50 (Histone deacetylase 2): 420 nM
- Ratio IC50 (Homo sapiens [6]): 1900
- IC50 (Kasumi 1): 96 nM
- Ratio IC50 (Homo sapiens [7]): 88
